SKKanGAS inh = blocks kanamycin growth of S. pyogenes SKKanGAS strain; BacTiter-Glo, 6 h; inhibition, % at 7.5 µM; 1.3% of 300,000 active; AID 1662;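 active = mean replicate score, as percent of positive control median, at least 50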;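 note: strain carries kanamycin resistance gene driven by streptokinase promoter and grows in 40 µg/ml kanamycin; loss of luminescence reflects streptokinase promoter inhibition or plain growth inhibition; 0% = median of DMSO wells and 100% = positive control at its reference dose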
Beta apoptosis = beta cell apoptosis inhibition; protection from apoptosis, % (concentration not given with the values); 0.8% of 300,000 active; AID 435005; INS-1E cytokine-induced death, ATP luminescence, 48 h; percent of positive-control rescue, neutral wells zero;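 active = Every replicate reaches about 75%, or at least half do and their mean reaches it too, limit read from the data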;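 note: 0% = cytokine-treated negative control wells and 100% = positive control rescue; higher means more ATP so stronger rescue from cytokine killing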
T cruzi repl = blocks replication of Trypanosoma cruzi | T. cruzi beta-gal in NIH3T3, luminescence, 90 h | inhibition, % (no concentration beside the values) | 1.4% of 300,000 active | AID 1885;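 active = mean inhibition across valid replicates above about 55%, limit read from the data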;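 note: signal also drops with host cell toxicity which is not excluded here; 0% = plate median of DMSO wells and 100% = zero luminescence signal; higher percent means less beta-gal luminescence so fewer parasites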
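System: Mouse NIH/3T3 fibroblasts infected with β-gal-expressing T. cruzi Tulahuen C4 | Quantity: NIH/3T3 cells, 5,000 per well | Reagent: 5000 reporter trypomastigotes per well | Dosing: Compound pinned at 50 nL/well, DMSO | Schedule: 3 h host attachment, then at least 90 h co-culture | Detection: GalScreen luminescence, 60 min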
Calb FLC = C. albicans growth modulation with fluconazole. C. albicans CaCi-2 (fluconazole-resistant clinical isolate) + fluconazole, Alamar Blue growth, 48 h. growth inhibition, % (no concentration beside the values). 0.57% of 300,000 active. AID 1979;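 active = growth inhibition above about 58% in most replicates, limit read from the data, passing the limit was not always enough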;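 note: all wells also contain fluconazole at 8 µg/ml as a sub-toxic cotreatment; 0% = median of DMSO wells and 100% = median of geldanamycin control wells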
Mdm2 MdmX PPI = human Mdm2/MdmX binding inhibition. O15151+Q00987. SaOS-2 split-luciferase Mdm2/MdmX complementation, luminescence. inhibition, % at 8 µM. 3% of 330,000 active. AID 485346;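 active = inhibition of at least 50% at 8 µM in the primary screen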
Target sequence (O15151 whole entry, looked up): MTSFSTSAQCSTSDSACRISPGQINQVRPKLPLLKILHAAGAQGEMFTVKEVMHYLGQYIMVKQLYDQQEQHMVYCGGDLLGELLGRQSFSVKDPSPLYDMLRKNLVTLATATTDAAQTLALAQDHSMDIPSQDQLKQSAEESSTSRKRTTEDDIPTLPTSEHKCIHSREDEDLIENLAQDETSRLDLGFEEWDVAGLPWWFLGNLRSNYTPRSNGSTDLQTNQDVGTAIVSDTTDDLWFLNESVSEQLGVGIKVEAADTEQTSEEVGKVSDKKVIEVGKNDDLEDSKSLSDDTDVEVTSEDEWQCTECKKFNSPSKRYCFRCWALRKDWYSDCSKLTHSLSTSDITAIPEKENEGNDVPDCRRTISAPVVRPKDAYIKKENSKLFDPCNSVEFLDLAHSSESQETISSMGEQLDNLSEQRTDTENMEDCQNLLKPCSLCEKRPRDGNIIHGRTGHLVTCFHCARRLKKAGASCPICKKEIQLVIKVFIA
Target sequence (Q00987 whole entry, looked up): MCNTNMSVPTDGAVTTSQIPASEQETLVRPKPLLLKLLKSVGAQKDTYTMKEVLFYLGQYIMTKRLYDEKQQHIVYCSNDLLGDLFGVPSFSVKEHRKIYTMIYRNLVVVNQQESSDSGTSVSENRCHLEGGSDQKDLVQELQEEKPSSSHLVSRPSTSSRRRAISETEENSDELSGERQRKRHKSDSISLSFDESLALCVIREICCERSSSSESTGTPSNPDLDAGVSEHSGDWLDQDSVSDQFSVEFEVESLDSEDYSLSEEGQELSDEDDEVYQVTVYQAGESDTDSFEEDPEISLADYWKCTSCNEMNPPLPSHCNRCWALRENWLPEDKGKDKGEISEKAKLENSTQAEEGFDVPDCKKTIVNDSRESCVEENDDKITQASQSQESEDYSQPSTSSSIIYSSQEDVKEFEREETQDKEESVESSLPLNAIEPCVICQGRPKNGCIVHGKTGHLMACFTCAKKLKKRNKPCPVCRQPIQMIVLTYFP
CSC inhib = cancer stem cell inhibition; cancer stem cell-like cells viability, luminescence; inhibition, % at 7.5 µM; 1.1% of 300,000 active; in the data active = inhibition above about 75%; tested in HMLE shEcad cells
An asterisk follows results filed as active. This is a sample that favours compounds with a hit; in the whole collection about 5.7% have one here.

O=C(Cc1ccc(Cl)cc1)N/N=C/c1c(Cl)cccc1Cl was read as SKKanGAS inh 10, Beta apoptosis 2, T cruzi repl 30, Calb FLC -5, Mdm2 MdmX PPI 29 and CSC inhib 11.
`Cc1ccc(C(=O)CC(=O)c2ccc(C(C)(C)C)cc2)cc1` gave SKKanGAS inh 8, Beta apoptosis 0, T cruzi repl -24, Calb FLC 108*, Mdm2 MdmX PPI 30 and CSC inhib 16.
`CN1CCN(c2ccc(S(=O)(=O)N3CCCCC3)cc2NC(=O)COc2ccc([N+](=O)[O-])cc2)CC1` gave SKKanGAS inh 1, Beta apoptosis 2, T cruzi repl 58*, Calb FLC 1, Mdm2 MdmX PPI 19 and CSC inhib 10.
`Cc1ccc(C(=O)NCCc2nc3ccccc3[nH]2)cc1[N+](=O)[O-]` gave SKKanGAS inh 0, Beta apoptosis -9, T cruzi repl 58*, Calb FLC inconclusive, Mdm2 MdmX PPI 14 and CSC inhib -8.
`O=c1c2ccccc2nc(/C=C/c2ccc([N+](=O)[O-])o2)n1CCCO` gave SKKanGAS inh 50*, Beta apoptosis 2, T cruzi repl 62*, Calb FLC 108*, Mdm2 MdmX PPI 33 and CSC inhib 14.
`O=C(Nc1cccc(F)c1)NC1CCN(Cc2ccccc2)CC1` gave SKKanGAS inh 7, Beta apoptosis -5, T cruzi repl 60*, Calb FLC -1, Mdm2 MdmX PPI 6 and CSC inhib -5.
For Cc1nn(CC(O)CN2c3ccccc3Sc3ccccc32)c(C)c1Br (stereo unspecified) the results were SKKanGAS inh 100*, Beta apoptosis -3, Calb FLC 8, Mdm2 MdmX PPI 33 and CSC inhib 31.
CCn1c(SCC(=O)c2ccc(O)c(O)c2)nnc1-c1ccccc1OC was read as SKKanGAS inh -10, Beta apoptosis -5, T cruzi repl -28, Calb FLC 96*, Mdm2 MdmX PPI -28 and CSC inhib -5.
Screening O=C(OCN1C(=O)c2ccccc2C1=O)c1ccc(Cl)nc1 returned SKKanGAS inh -3, Beta apoptosis -2, T cruzi repl 4, Calb FLC 1, Mdm2 MdmX PPI 24 and CSC inhib 6.
For COc1cc(C(=O)NNC(=O)COc2ccc(Cl)cc2)ccc1OCC(=O)N1CCOCC1 the results were Beta apoptosis -3, Mdm2 MdmX PPI -5 and CSC inhib 8.
`COc1cc(OC)cc(C(=O)Nc2ccc(C(=O)c3ccncc3)cc2)c1` gave SKKanGAS inh -1, Beta apoptosis -3, T cruzi repl 8, Calb FLC -5, Mdm2 MdmX PPI 9 and CSC inhib 9.
`CC(=O)Nc1ccc(C(=O)COC(=O)C2CC3CCCC(C2)C3=O)cc1` (stereo unspecified) gave SKKanGAS inh -1, Beta apoptosis -7, T cruzi repl 1, Calb FLC -6, Mdm2 MdmX PPI 3 and CSC inhib 1.
`CCN(CC)c1ccc(/C=C(\C#N)c2ccccn2)cc1` gave SKKanGAS inh 6, Beta apoptosis 28, T cruzi repl 16, Calb FLC 4, Mdm2 MdmX PPI -51 and CSC inhib 78*.
Screening CCn1c(CSc2nc3ccccc3s2)nnc1SCC(=O)c1ccc(O)c(O)c1 returned SKKanGAS inh 0, T cruzi repl -22, Calb FLC 105* and Mdm2 MdmX PPI 34.
For CSc1c(SCc2ccccc2)cnn(-c2ccccc2)c1=O the results were SKKanGAS inh 7, Beta apoptosis -4, T cruzi repl -6, Calb FLC 1, Mdm2 MdmX PPI -5 and CSC inhib 79*.
COc1ccc(/C=C2\SC(=S)N(CCCC(=O)N3CCN(C)CC3)C2=O)cc1 was read as SKKanGAS inh 11, Beta apoptosis -21, T cruzi repl 60*, Calb FLC -5, Mdm2 MdmX PPI 26 and CSC inhib 30.
Cc1cc(C)n(CC(=O)N/N=C/c2ccc([N+](=O)[O-])s2)n1 was read as SKKanGAS inh 2, Beta apoptosis -15, T cruzi repl 59*, Calb FLC 36, Mdm2 MdmX PPI 17 and CSC inhib -6.
O=C(Nc1ccc(S(=O)(=O)N2CCc3ccccc32)cc1)c1ccc2c(c1)OCO2 was read as SKKanGAS inh 26, T cruzi repl 57*, Calb FLC inconclusive, Mdm2 MdmX PPI 10 and CSC inhib 11.
CCC(C)n1cnc2c(c1=O)c1nc3ccccc3nc1n2Cc1ccc2c(c1)OCO2 (stereo unspecified) was read as SKKanGAS inh 32, T cruzi repl 48 and Calb FLC 100*.
For C=CCNC(=O)CSc1nc2ccccc2c(=O)n1CCc1ccc(OC)c(OC)c1 the results were SKKanGAS inh 8, Beta apoptosis 1, T cruzi repl -6, Calb FLC 3, Mdm2 MdmX PPI -8 and CSC inhib -9.
Screening CC(=O)Nc1cc(NC(C)=O)cc(C(=O)NCC2(N3CCOCC3)CCCCC2)c1 returned Mdm2 MdmX PPI 12.
Screening CC(C)Cn1c(O)c(/C=C2\C=NN=C2c2ccccc2)sc1=S returned SKKanGAS inh 0, Beta apoptosis -7, T cruzi repl 38, Calb FLC 23, Mdm2 MdmX PPI 35 and CSC inhib 90*.
`C/C(=N\Nc1nc2ccccc2s1)c1cccs1` gave SKKanGAS inh 50*, Beta apoptosis 9, T cruzi repl 45, Calb FLC -8, Mdm2 MdmX PPI -179 and CSC inhib 28.
`Cn1cc(C(c2ccccn2)c2cn(C)c3ccccc23)c2ccccc21` gave SKKanGAS inh 16, Beta apoptosis -3, T cruzi repl 31, Calb FLC 94*, Mdm2 MdmX PPI 19 and CSC inhib -8.
For CCc1ccc(S(=O)(=O)NC2CC(C)(C)NC(C)(C)C2)cc1 the results were SKKanGAS inh -1, Beta apoptosis -2, T cruzi repl -1, Calb FLC -2, Mdm2 MdmX PPI 5 and CSC inhib -3.
`O=C(N/N=C/c1ccccn1)c1ccc(Cl)c(Cl)c1` gave SKKanGAS inh 53*, Beta apoptosis 18, T cruzi repl 37, Calb FLC -16, Mdm2 MdmX PPI 42 and CSC inhib 25.
`COc1ccc(/C=C/C(=O)N2c3ccccc3Sc3ccc(C(F)(F)F)cc32)cc1` gave SKKanGAS inh -3, Beta apoptosis 4, T cruzi repl 57*, Calb FLC -1, Mdm2 MdmX PPI 21 and CSC inhib 15.
CN(C)c1ncc(C2=C(Cl)C(=O)C(N3CCCC3)=C(Cl)C2=O)s1 was read as SKKanGAS inh 77*, Beta apoptosis -13, T cruzi repl 20, Calb FLC -14, Mdm2 MdmX PPI -17 and CSC inhib 4.
